The subject of assay [1] is Nucleic Acid. Briefly: Induction of DNA intercalation in pRYG DNA at 100 uM by agarose gel electrophoresis. In kind it is nucleic-acid assay.
The target in assay [2] is DNA topoisomerase 2-alpha (Homo sapiens) (UniProt P11388). Description: Inhibition of human topoisomerase 2alpha-mediated relaxation of double-stranded pRYG DNA at 100 uM by agarose gel electrophoresis. In outline: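 Purified human topoisomerase IIα (3 units) was added last. Incubation was 37 °C for 60 min, quenched with 1% SDS/25 mM EDTA, then proteinase K. Products ran on 1% agarose in TBE without ethidium bromide and were stained afterward.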

Assay [3] addresses T1, Type II restriction enzyme XhoI (Xanthomonas vasicola) (UniProt Q9KVZ7).
T1 sequence (whole entry): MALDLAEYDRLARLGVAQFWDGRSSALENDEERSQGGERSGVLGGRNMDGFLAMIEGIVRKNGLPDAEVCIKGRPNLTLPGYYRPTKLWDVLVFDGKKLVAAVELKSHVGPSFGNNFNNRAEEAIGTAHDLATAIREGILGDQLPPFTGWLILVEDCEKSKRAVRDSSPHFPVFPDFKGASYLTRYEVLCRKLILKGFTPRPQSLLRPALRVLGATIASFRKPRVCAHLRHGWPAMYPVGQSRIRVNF
Briefly: Inhibition of Xanthomonas vasicola XhoI assessed as pBSKS cleavage at 100 uM by endonuclease assay. The essentials: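 Plasmid pBluescript with 1 unit XhoI in place of topoisomerase, using the relaxation protocol: 0.5 mM ATP, Tris-HCl/KCl/NaCl/EDTA/MgCl2/glycerol buffer pH 8.0, 1% DMSO, 37 °C for 60 min. The reaction was quenched with SDS/EDTA and treated with proteinase K. Products were resolved on 1% agarose in TBE.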

The target of assay [4] is DNA topoisomerase 2-alpha (Homo sapiens) (UniProt P11388). Description: Inhibition of human topoisomerase 2alpha-mediated kinetoplast DNA decatenation at 100 uM. The essentials:
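Incubation was 60 min at 37 °C, then SDS stop and proteinase K (55 °C, 30 min). Samples ran on 1% agarose containing ethidium bromide. Activity was scored as the ratio of nicked plus supercoiled minicircles to kDNA.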

Assay [5] concerns Saccharomyces cerevisiae. Description: Growth inhibition of Saccharomyces cerevisiae BY4741 after 24 hrs. It is filed as functional. The settings on record: for MIC50: BY4741, 24 h. In outline: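 BY4741 grown overnight at 30 °C in YPD and taken at log phase (~0.6 OD660/ml), then diluted into fresh YPD at 0.01 OD660/ml. Compounds were given in 1% DMSO at twofold steps from 1 to 128. Growth at 30 °C for 24 h was read as OD660 and normalised to a DMSO-only control. MIC50 (50% growth inhibition) was derived from relative growth versus log10 concentration.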

A word on the MIC50: it is the lowest concentration that inhibits either 50% of growth or 50% of the strains tested, depending on the study. High values mean weaker potency, low ones greater potency.

Values after ≈ are worked out from the molar mass of the structure shown. Active and inactive are the calls of the source. The calls are words filed in the database; no cut-off is given here.

Sequence of DNA topoisomerase 2-alpha (Homo sapiens) (P11388 whole entry): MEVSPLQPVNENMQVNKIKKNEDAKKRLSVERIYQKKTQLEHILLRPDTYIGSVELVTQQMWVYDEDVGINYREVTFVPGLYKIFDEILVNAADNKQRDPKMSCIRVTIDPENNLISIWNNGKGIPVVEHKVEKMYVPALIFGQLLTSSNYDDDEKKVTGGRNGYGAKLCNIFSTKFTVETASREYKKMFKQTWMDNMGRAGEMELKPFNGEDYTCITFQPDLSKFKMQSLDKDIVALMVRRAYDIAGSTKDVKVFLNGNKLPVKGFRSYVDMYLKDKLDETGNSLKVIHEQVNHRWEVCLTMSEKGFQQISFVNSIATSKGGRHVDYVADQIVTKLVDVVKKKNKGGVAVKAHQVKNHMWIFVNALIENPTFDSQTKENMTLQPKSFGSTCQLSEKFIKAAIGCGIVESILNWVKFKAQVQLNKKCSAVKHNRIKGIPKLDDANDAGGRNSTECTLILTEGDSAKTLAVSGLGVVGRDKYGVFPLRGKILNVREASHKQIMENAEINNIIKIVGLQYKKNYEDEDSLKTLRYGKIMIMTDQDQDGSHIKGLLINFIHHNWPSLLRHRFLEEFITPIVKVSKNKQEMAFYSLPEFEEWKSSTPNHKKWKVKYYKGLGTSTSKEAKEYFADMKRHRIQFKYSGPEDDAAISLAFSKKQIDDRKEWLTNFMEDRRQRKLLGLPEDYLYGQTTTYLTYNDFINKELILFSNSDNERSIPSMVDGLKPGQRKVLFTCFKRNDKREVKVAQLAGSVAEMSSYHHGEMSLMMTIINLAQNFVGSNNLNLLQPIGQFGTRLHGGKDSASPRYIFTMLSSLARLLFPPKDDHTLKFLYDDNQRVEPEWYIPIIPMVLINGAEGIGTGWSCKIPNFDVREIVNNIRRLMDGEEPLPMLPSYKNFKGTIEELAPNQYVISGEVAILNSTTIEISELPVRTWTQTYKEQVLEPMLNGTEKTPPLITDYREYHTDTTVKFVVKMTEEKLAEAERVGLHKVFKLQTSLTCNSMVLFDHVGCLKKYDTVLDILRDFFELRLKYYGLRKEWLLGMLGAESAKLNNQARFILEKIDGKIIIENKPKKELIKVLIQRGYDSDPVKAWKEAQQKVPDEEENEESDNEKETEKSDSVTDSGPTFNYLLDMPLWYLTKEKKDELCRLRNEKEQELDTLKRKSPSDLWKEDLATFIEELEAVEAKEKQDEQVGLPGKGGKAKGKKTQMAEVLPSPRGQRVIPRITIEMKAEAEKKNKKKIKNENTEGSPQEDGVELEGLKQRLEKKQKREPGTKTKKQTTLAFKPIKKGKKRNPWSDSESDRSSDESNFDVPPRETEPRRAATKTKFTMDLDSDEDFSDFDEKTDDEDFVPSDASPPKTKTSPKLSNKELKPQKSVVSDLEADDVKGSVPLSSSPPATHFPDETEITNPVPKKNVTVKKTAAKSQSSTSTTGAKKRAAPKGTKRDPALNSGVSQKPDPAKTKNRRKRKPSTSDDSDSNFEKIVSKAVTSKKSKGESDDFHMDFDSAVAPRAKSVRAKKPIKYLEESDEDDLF

Regarding `Cc1c2ccncc2c(C)c2c1[nH]c1ccccc12`, the outcome in assay [1] was Active. Moreover, in assay [2], the inhibition entry is “Active”. In addition, the inhibition result in assay [3] was “inactive”.

Turning to `CC(C)Oc1cc(OC(C)C)c2c(c1)C(=O)C1=C(CO[C@@H](C)C1)C2=O`, the inhibition entry in assay [4] and in assay [2] was “Active” throughout. The outcome in assay [1] was inactive. For the same compound, the inhibition result in assay [3] is “inactive”.

Turning to `C[C@H]1CC2=C(C(=O)c3c(O)cccc3C2=O)[C@@H](C)O1`, in assay [4], the inhibition entry is “Active”. In addition, the result in assay [1] was inactive. Besides, in assay [5], the MIC result is “Active”. Besides, the inhibition result in assay [3] is “inactive”.

For `C[C@@H]1CC2=C(C(=O)c3ccccc3C2=O)[C@H](C)O1`, the inhibition entry in assay [4] is “Active”. In addition, in assay [1], the outcome was inactive. Moreover, the MIC result in assay [5] is “Active”. Further, in assay [3], the inhibition result is “inactive”.

As for `C[C@H]1O[C@@H](CC(=O)O)CC2=C1C(=O)c1ccccc1C2=O`, in assay [4], the inhibition entry was “Active”. Besides, the result in assay [1] was inactive. Moreover, in assay [5], the MIC50 amounted to 5 µM (≈ 1.43 µg/mL). Besides, the inhibition result in assay [3] was “inactive”.

For the compound `COc1cccc2c1C(=O)C1=C(C[C@H](C)O[C@@H]1C)C2=O`, in assay [4], the inhibition result was “Active”. In assay [1], the result was inactive. Further, the inhibition result in assay [2] and in assay [3] was “inactive” each time. Also, in assay [5], the MIC50 was 80 µM (≈ 21.8 µg/mL).

`COc1cc(OC)c2c(c1)C(=O)C1=C(CO[C@@H](C)C1)C2=O`: the inhibition entry in assay [4] and in assay [2] was “Active” throughout. For the same compound, the outcome in assay [1] was inactive. Also, in assay [3], the inhibition result is “inactive”.

Regarding `COc1cc([C@@H]2c3cc4c(cc3[C@@H](O[C@@H]3O[C@@H]5CO[C@@H](C)O[C@H]5[C@H](O)[C@H]3O)[C@H]3COC(=O)[C@H]23)OCO4)cc(OC)c1O`, the outcome in assay [1] was inactive. Moreover, the inhibition result in assay [2] is “Active”. Further, in assay [3], the inhibition result was “inactive”.

As for `C[C@H]1CC2=C(CO1)C(=O)c1c(O)cc(O)cc1C2=O`, the inhibition result in assay [4] and in assay [2] was “Active” throughout. Further, the outcome in assay [1] was inactive. Further, the MIC result in assay [5] was “Active”. The inhibition result in assay [3] is “inactive”.

Take `C[C@H]1CC2=C(C(=O)c3ccccc3C2=O)[C@H](O)O1`: the inhibition entry in assay [4] was “Active”. Further, the outcome in assay [1] was inactive. Also, the MIC result in assay [5] was “Active”. The inhibition result in assay [3] was “inactive”.

Turning to `COc1ccc2c(c1)C(=O)C1=C(C[C@H](CC(=O)O)O[C@@H]1C)C2=O` (racemic), the inhibition result in assay [4] and in assay [2] was “Active” in each case. The result in assay [1] was inactive. The MIC entry in assay [5] was “Active”. In assay [3], the inhibition entry is “inactive”.

For the compound `C[C@H]1CC2=C(C(=O)c3ccccc3C2=O)[C@@H](C)O1`, the inhibition result in assay [4] was “Active”. Further, the outcome in assay [1] was inactive. In assay [5], the MIC result is “Active”. The inhibition result in assay [3] is “inactive”.

`COc1cc(O)c2c(c1)C(=O)C1=C(CO[C@@H](C)C1)C2=O`: the inhibition result in assay [4] and in assay [2] was “Active” each time. In assay [1], the result was inactive. For the same compound, the inhibition entry in assay [3] is “inactive”.

As to `C[C@H]1CC2=C(C(=O)c3c(O)cc(O)cc3C2=O)[C@H](O)O1`, the inhibition result in assay [4] is “Active”. In assay [1], the result was inactive. Also, the inhibition entry in assay [2] and in assay [3] was “inactive” in each case. The MIC result in assay [5] was “inactive”.

With `COc1cc(OC)c2c(c1)C(=O)C1=C(C2=O)[C@@H](C)O[C@@H](C)C1`, the inhibition result in assay [4] was “Active”. In addition, the result in assay [1] was inactive. The inhibition result in assay [3] was “inactive”.

For the compound `COc1cc(O)c2c(c1)C(=O)C1=C(C2=O)[C@@H](C)O[C@@H](C)C1`, the inhibition result in assay [4] was “Active”. For the same compound, in assay [1], the outcome was inactive. Also, the inhibition entry in assay [2] and in assay [3] was “inactive” in each case. Also, the MIC50 in assay [5] was 5 µM (≈ 1.44 µg/mL).

The values are drawn from ChEMBL document CHEMBL1152635, “Pyranonaphthoquinone derivatives of eleutherin, ventiloquinone L, thysanone and nanaomycin A possessing a diverse topoisomerase II inhibition and cytotoxicity spectrum” (2009).
